Data: paper PMC9643156 (Acta Pharmaceutica Sinica. B, 2022)

Experiments:
[1] = tested on: LNCaP, 22RV1 and LNCaP-ENZR cells; assay: Viability screen of 197 compounds in PCa cells; assay type: cell-based; conditions: 20 μmol/L, 72 h, 22RV1, LNCaP-ENZR cells
[2] = tested on: 22RV1 orthotopic xenografts; assay: 22RV1 orthotopic xenografts; assay type: in vivo, BALB/c-nude mice; conditions: LLU-206 25 mg/kg i.v.; ENZ 10 mg/kg p.o.
How it was run: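 Mice aged 6–8 weeks carried 22RV1 tumours implanted orthotopically in the prostate. Tumour growth was followed by bioluminescence imaging and analysed as average fluorescence values, n = 6 per group. Relative tumour weight was recorded at the end. Paraffin-embedded tumours were H&E-stained and stained for Ki-67 by IHC; Ki-67 and necrotic area were quantified by image analysis. Data are mean ± SEM, one-way ANOVA with Tukey.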

LNCaP-ENZR xenografts = assay: LNCaP-ENZR subcutaneous xenografts; assay type: in vivo, NOD-SCID mice; conditions: LLU-206 10, 25 mg/kg via tail vein; ENZ 10 mg/kg by gavage

Compound	anti-PCa activity / inhibition of proliferation in the viability screen [1]	growth of 22RV1 orthotopic xenografts [2]	antitumor activity in LNCaP-ENZR xenografts (tumor volume, tumor weight, serum PSA) (LNCaP-ENZR xenografts)
CNC(=O)c1ccc(N2C(=S)N(c3cnc(C#N)c(C(F)(F)F)c3)C(=O)C23CCC3)cc1F [ARN-509, apalutamide]	no significant inhibition	–	–
CNC(=O)c1ccc(N2C(=S)N(c3ccc(C#N)c(C(F)(F)F)c3)C(=O)C2(C)C)cc1F [ENZ, Enzalutamide]	–	exhibited resistance	completely resistant
CC(O)c1cc(C(=O)N[C@@H](C)Cn2ccc(-c3ccc(C#N)c(Cl)c3)n2)[nH]n1 (stereo partly shown) [ODM-201, darolutamide]	no significant inhibition	–	–
